The values that follow come from ChEMBL document CHEMBL1122794, “[(Arylcarbonyl)oxy]propanolamines. 1. Novel beta-blockers with ultrashort duration of action” (J Med Chem, 1984).

One may read the pA2 as the negative logarithm of the molar antagonist concentration that doubles the agonist concentration needed for the same response. Low readings indicate a weaker antagonist, high ones a more potent antagonist. The amount remaining is what is left of the initial amount, in per cent. High values mean less turnover, low ones more turnover. One may read the Inhibition as the share of the control response that was lost under treatment. A high value points to a strong effect. One may read the half-life as the time needed for the level to fall by half in the phase considered.

The nature of data set [1]: (§1) Selectivity determined by expression 10[pA2(atria) - pA2 (trachea)] in guinea pig. The data set is classed as functional, Cavia porcellus.
The species entered for data set [2] is Canis familiaris. Briefly: Time taken for 80% recovery at a dose of 59 microg (3-h infusion period). The conditions noted are these: Canis lupus familiaris. The data set is classed as functional, organism-based. The method, boiled down: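 After the infusion ended, the time to 80% recovery of the blockade was recorded as duration of action. The listed dose is the average amount infused per minute over the 3-h period, in µg/(kg min).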

In data set [3] the target is T1, Adrenergic receptor beta (Homo sapiens, UniProt P08588+P07550+P13945). Nature of the data set: In Vitro inhibition of the beta adrenergic receptor in guinea pig atria. The data set is classed as tissue-based, Cavia porcellus. The conditions noted are these: target entry is the homologue from another species.
The target in data set [4] is T1, Adrenergic receptor beta. Nature of the data set: In vitro blocking of beta adrenergic receptor in guinea pig trachea. In kind it is tissue-based, Cavia porcellus. The settings on record: target entry is the homologue from another species.
A short description of data set [5]: as §1. The data set is classed as functional, Cavia porcellus. A digest of the protocol: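 Selectivity index calculated as 10^[pA2(atria) − pA2(trachea)] from pA2 values measured in isolated guinea pig atria and trachea. A minus sign denotes β2 selectivity.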
This is another data set of the same source.

Data set [6] is filed under the species Canis familiaris. Nature of the data set: Time taken for 80% recovery at a dose of 172 microg (3-h infusion period). The conditions noted are these: Canis lupus familiaris. In kind it is functional, organism-based.
The nature of data set [7]: Stability at pH 7.4 and 37 degree Celsius (after 18 h). The data set is classed as physicochemical. The settings on record: buffer. The method, boiled down: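 Chemical stability was tested in pH 7.4 buffer at 37 °C. The percentage of parent compound remaining after 18 h of incubation was recorded.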
Data set [8] is filed under the species Canis familiaris. Nature of the data set: Time taken for 80% recovery at a dose of 100 microg (3-h infusion period). The settings on record: Canis lupus familiaris. The data set is classed as functional, organism-based.
Data set [9] is filed under the species Canis familiaris. Nature of the data set: Percent inhibition of isoproterenol induced tachycardia at a dose of 100 microg (3-h infusion period). The data set is classed as functional, Canis lupus familiaris.
Data set [10] is filed under the species Canis familiaris. Briefly: Percent inhibition of isoproterenol induced tachycardia at a dose of 15 microg (3-h infusion period). In kind it is functional, Canis lupus familiaris.
The nature of data set [11]: T1/2 in canine blood. The data set is classed as ADME, […], Canis lupus familiaris. The settings on record: dog. The method, boiled down: (§2)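 1 mL of solution containing 50 µg of compound was added to 1 mL of dog or human whole blood, or to 1 mL of 33% (w/v) canine liver homogenate. They were assayed by HPLC on a phenyl column with 60% acetonitrile/40% 0.05 M sodium phosphate (pH 6.6) and UV detection. Half-life was read graphically from concentration versus time.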

The species named for data set [12] is Canis familiaris. Nature of the data set: Time taken for 80% recovery at a dose of 15 microg (3-h infusion period). In kind it is functional, organism-based. The conditions noted are these: Canis lupus familiaris.
Data set [13] is described as follows: Time in which 1/2 of the initial amount disappeared in human blood. The data set is classed as ADME, organism-based. A digest of the protocol: as §2
A short description of data set [14]: t1/2 in canine liver. The data set is classed as ADME, Canis lupus familiaris. The conditions noted are these: dog.
For data set [15], the species on record is Canis familiaris. Nature of the data set: Time taken for 80% recovery at a dose of 50 microg (3-h infusion period). In kind it is functional, organism-based. The conditions noted are these: Canis lupus familiaris.
For data set [16], the species on record is Canis familiaris. Nature of the data set: Time taken for 80% recovery at a dose of 28 microg (3-h infusion period). The data set is classed as functional, organism-based. The conditions noted are these: Canis lupus familiaris.
The species named for data set [17] is Canis familiaris. Briefly: Time taken for 80% recovery at a dose of 121 microg (3-h infusion period) / 88 kg min (40-min infusion model). The data set is classed as functional, organism-based. The settings on record: Canis lupus familiaris.
The species entered for data set [18] is Canis familiaris. Briefly: Percent inhibition of isoproterenol induced tachycardia at a dose of 1.3 microg (3-h infusion period). In kind it is functional, Canis lupus familiaris.
The species entered for data set [19] is Canis familiaris. Nature of the data set: Time taken for 80% recovery at a dose of 106 microg (3-h infusion period). In kind it is functional, organism-based. The conditions noted are these: Canis lupus familiaris.
Data set [20] is described as follows: Time in which 1/2 of the initial amount disappeared in canine liver(106). The data set is classed as ADME, […], Canis lupus familiaris. The conditions noted are these: dog. The method, boiled down: as §2
For data set [21], the species on record is Canis familiaris. Briefly: Percent inhibition of isoproterenol induced tachycardia at a dose of 4 microg (3-h infusion period). The data set is classed as functional, Canis lupus familiaris.
The species entered for data set [22] is Canis familiaris. Briefly: Time taken for 80% recovery at a dose of 4 microg (3-h infusion period). The data set is classed as functional, organism-based. The settings on record: Canis lupus familiaris.
The species entered for data set [23] is Canis familiaris. Nature of the data set: Time taken for 80% recovery at a dose of 25 microg (3-h infusion period). In kind it is functional, organism-based. The settings on record: Canis lupus familiaris.
The species entered for data set [24] is Canis familiaris. Briefly: Time taken for 80% recovery at a dose of 209 microg (3-h infusion period). The conditions noted are these: Canis lupus familiaris. The data set is classed as functional, organism-based.
Data set [25] is filed under the species Canis familiaris. Briefly: Percent inhibition of isoproterenol induced tachycardia at a dose of 0.59-1.26 microg (3-h infusion period). The data set is classed as functional, Canis lupus familiaris.
Data set [26] is filed under the species Canis familiaris. Nature of the data set: Time taken for 80% recovery at a dose of 0.59-1.26 microg (3-h infusion period). The data set is classed as functional, organism-based. The conditions noted are these: Canis lupus familiaris.

The compound `COc1ccc(CCNCC(O)COC(=O)c2ccc(F)cc2)cc1OC` (stereo unspecified) showed a Selectivity in [1] of 2. For the same compound, in the data set filed under Canis familiaris [2], the Recovery time is more than 60 min. In addition, the results for the pA2 on Adrenergic receptor beta [3] and at Adrenergic receptor beta [4] were 7 and 6.7, respectively.

In [5], `CCCOc1ccccc1C(=O)OCC(O)CNC(C)C` (stereo unspecified) returned a Selectivity of -3.5. In addition, the pA2 turned out to be 6.6 at Adrenergic receptor beta [3] and 7.1 at Adrenergic receptor beta [4]. Further, in the data set filed under Canis familiaris [6], the Recovery time is more than 60 min.

For the compound `COc1ccc(CCNCC(O)COC(=O)c2ccccc2F)cc1OC` (stereo unspecified), the fraction remaining at 18 h in [7] is 35%. Besides, the Selectivity in data set [1] is given as 2.5. Besides, in the data set listed under Canis familiaris [8], the Recovery time is more than 60 min. Besides, the figures for the pA2 on Adrenergic receptor beta [3] and at Adrenergic receptor beta [4] were 6.1 and 5.7, respectively. The compound also showed an Inhibition in the data set filed under Canis familiaris [9] of 48%.

`CC(=O)NCC(C)(C)NCC(O)COC(=O)c1ccccc1F` (stereo unspecified) displayed an Inhibition in the data set listed under Canis familiaris [10] of 61%. In [11], this compound displayed a half-life of 7.5 min. The compound further showed a Recovery time in the data set listed under Canis familiaris [12] of 35 min.

In data set [7], `Cc1ccccc1C(=O)OCC(O)CNC(C)C` (stereo unspecified) registered an amount remaining at 18 h of 100%. The half-life was more than 180 min in [13], 147 min in data set [14] and more than 180 min in data set [11]. Moreover, the Selectivity in data set [1] is -4. In addition, the pA2 at Adrenergic receptor beta [3] is given as 6.5; at Adrenergic receptor beta [4], 7.1. The same compound came in with a Recovery time in the data set filed under Canis familiaris [15] of more than 60 min.

Compound `CC(C)(C)NCC(O)COC(=O)c1ccc2c(c1)OCO2` (stereo unspecified) gave a Recovery time in the data set filed under Canis familiaris [16] of more than 60 min. Also, the pA2 at Adrenergic receptor beta [3] is on record as 6.9.

Consider `COc1ccc(CCNCC(O)COC(=O)c2ccccc2)cc1OC` (stereo unspecified), for which, in data set [1], the Selectivity worked out at 5. For the same compound, the pA2 on Adrenergic receptor beta [3] turned out to be 7; on Adrenergic receptor beta [4], 6.3. For the same compound, the Recovery time in the data set listed under Canis familiaris [17] came to 29 min.

In the data set listed under Canis familiaris [18], `CC(C)NCC(O)COc1cccc2ccccc12` (stereo unspecified) [PROPRANOLOL] came in with an Inhibition of 68%. The compound also registered a half-life in data set [11] of more than 180 min.

In the data set listed under Canis familiaris [19], `CC(C)NCC(O)COC(=O)c1ccccc1F` (stereo unspecified) displayed a Recovery time of 25 min. The compound further came in with an amount remaining at 18 h in data set [7] of 83%. Moreover, the half-life in data set [13] is 1.7 min; in [20] it was 4 min; in [11], 7 min. Besides, the pA2 on Adrenergic receptor beta [4] was 7.1.

Regarding `CC(C)(C)NCC(O)COC(=O)c1ccc(O)cc1` (stereo unspecified), the Inhibition in the data set listed under Canis familiaris [21] is 71%. Further, the figures for the half-life in data set [13], in data set [14] and in data set [11] were 56 min, more than 180 min and more than 180 min, respectively. In the data set listed under Canis familiaris [22], this compound showed a Recovery time of more than 60 min. The compound further yielded a Selectivity in [1] of 9. Besides, the pA2 at Adrenergic receptor beta [3] is reported as 7.4; on Adrenergic receptor beta [4], 6.5.

In [1], `CC(C)NCC(O)COC(=O)c1ccc(O)cc1` (stereo unspecified) gave a Selectivity of -2.5. Besides, the pA2 is recorded as 6.8 at Adrenergic receptor beta [3] and 7.2 at Adrenergic receptor beta [4]. Also, the Recovery time in the data set listed under Canis familiaris [23] was more than 45 min.

As for `COc1ccc(C(=O)OCC(O)CNC(C)C)cc1` (stereo unspecified), the half-life in data set [13] came out at 55 min; in data set [14] it was 37 min; in [11], 150 min. In addition, in [1], the Selectivity is reported as -2. Besides, the Recovery time in the data set listed under Canis familiaris [24] was more than 60 min. Also, the values for the pA2 on Adrenergic receptor beta [3] and on Adrenergic receptor beta [4] were 6 and 6.3, respectively.

For `CC(C)NCC(O)COC(=O)c1ccc(N)cc1` (stereo unspecified), the results for the half-life in data set [13], in [14] and in data set [11] were 60 min, more than 180 min and more than 180 min, respectively. The Selectivity in data set [1] amounted to 1. In the data set filed under Canis familiaris [25], this compound had an Inhibition of 80%. Moreover, the pA2 at Adrenergic receptor beta [3] was found to be 6.7; at Adrenergic receptor beta [4], 6.6. The compound also displayed a Recovery time in the data set filed under Canis familiaris [26] of more than 60 min.
